Experimental data reported in ChEMBL document CHEMBL1141882, “Synthesis and biological testing of purine derivatives as potential ATP-competitive kinase inhibitors” (J Med Chem, 2005).

What was measured:
[1] = target: Mitogen-activated protein kinase 10 (Rattus norvegicus) (UniProt P49187); assay: Inhibition of rat c-Jun N-terminal kinase-3 at 30 uM
Summary of the method: (§1)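 Kinase activity assayed with ATP at 100 µM, deliberately higher than usual assay ATP levels because the inhibitors are assumed ATP-competitive. Results are reported as percent inhibition of each kinase.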

[2] = target: RAC-alpha serine/threonine-protein kinase (Homo sapiens) (UniProt P31749); assay: Inhibition of human Protein kinase B alpha at 30 uM; summary of the method: as §1
[3] = target: Mitogen-activated protein kinase 14 (Homo sapiens) (UniProt Q16539); assay: Inhibition of human stress-activated protein kinase-2 alpha (p38 MAP-kinase) at 30 uM; summary of the method: as §1
[4] = target: Dual specificity mitogen-activated protein kinase kinase 1 (Homo sapiens) (UniProt Q02750); assay: Inhibition of human Mitogen activated protein kinase kinase 1 (MEK1) at 30 uM; summary of the method: as §1
[5] = target: Protein kinase C alpha type (Homo sapiens) (UniProt P17252); assay: Inhibition of human Protein kinase C alpha; design: concentration or dose not given beside the values; details: concentration not given here
[6] = target: cAMP-dependent protein kinase (PKA) (Homo sapiens) (UniProt P22694+P17612+P22612); assay: Inhibition of human cAMP-dependent protein kinase (PKA); type: protein assay; design: concentration or dose not given beside the values; details: concentration not given here
[7] = target: Ca2+/calmodulin-dependent protein kinase II (CaM kinase II) (Rattus norvegicus) (UniProt P11275+P08413+P15791+P11730); assay: Inhibition of rat Calcium/calmodulin-dependent protein kinase type II at 30 uM; type: protein assay; summary of the method: as §1
[8] = target: Glycogen synthase kinase-3 beta (Homo sapiens) (UniProt P49841); assay: Inhibition of human Glycogen synthase kinase-3 beta at 30 uM; summary of the method: as §1
[9] = target: Mitogen-activated protein kinase 8 (Homo sapiens) (UniProt P45983); assay: Inhibition of human c-Jun N-terminal kinase-1 alpha-1 at 30 uM; summary of the method: as §1
[10] = target: Mitogen-activated protein kinase 9 (Homo sapiens) (UniProt P45984); assay: Inhibition of human c-Jun N-terminal kinase-2 alpha-2 at 30 uM; summary of the method: as §1
[11] = target: Mitogen-activated protein kinase 1 (Homo sapiens) (UniProt P28482); assay: Inhibition of human Mitogen-activated protein kinase 2 at 30 uM; summary of the method: as §1
[12] = target: Tyrosine-protein kinase Lck (Homo sapiens) (UniProt P06239); assay: Inhibition of human lymphocyte protein tyrosine kinase Lck at 30 uM; summary of the method: as §1
[13] = target: RAF proto-oncogene serine/threonine-protein kinase (Homo sapiens) (UniProt P04049); assay: Inhibition of human RAF proto-oncogene serine/threonine-protein kinase at 30 uM; summary of the method: as §1
[14] = target: Rho-associated protein kinase 2 (Homo sapiens) (UniProt O75116); assay: Inhibition of human Rho-dependent protein kinase-II at 30 uM
Chain of Rho-associated protein kinase 2 (Homo sapiens) (O75116 whole entry, looked up): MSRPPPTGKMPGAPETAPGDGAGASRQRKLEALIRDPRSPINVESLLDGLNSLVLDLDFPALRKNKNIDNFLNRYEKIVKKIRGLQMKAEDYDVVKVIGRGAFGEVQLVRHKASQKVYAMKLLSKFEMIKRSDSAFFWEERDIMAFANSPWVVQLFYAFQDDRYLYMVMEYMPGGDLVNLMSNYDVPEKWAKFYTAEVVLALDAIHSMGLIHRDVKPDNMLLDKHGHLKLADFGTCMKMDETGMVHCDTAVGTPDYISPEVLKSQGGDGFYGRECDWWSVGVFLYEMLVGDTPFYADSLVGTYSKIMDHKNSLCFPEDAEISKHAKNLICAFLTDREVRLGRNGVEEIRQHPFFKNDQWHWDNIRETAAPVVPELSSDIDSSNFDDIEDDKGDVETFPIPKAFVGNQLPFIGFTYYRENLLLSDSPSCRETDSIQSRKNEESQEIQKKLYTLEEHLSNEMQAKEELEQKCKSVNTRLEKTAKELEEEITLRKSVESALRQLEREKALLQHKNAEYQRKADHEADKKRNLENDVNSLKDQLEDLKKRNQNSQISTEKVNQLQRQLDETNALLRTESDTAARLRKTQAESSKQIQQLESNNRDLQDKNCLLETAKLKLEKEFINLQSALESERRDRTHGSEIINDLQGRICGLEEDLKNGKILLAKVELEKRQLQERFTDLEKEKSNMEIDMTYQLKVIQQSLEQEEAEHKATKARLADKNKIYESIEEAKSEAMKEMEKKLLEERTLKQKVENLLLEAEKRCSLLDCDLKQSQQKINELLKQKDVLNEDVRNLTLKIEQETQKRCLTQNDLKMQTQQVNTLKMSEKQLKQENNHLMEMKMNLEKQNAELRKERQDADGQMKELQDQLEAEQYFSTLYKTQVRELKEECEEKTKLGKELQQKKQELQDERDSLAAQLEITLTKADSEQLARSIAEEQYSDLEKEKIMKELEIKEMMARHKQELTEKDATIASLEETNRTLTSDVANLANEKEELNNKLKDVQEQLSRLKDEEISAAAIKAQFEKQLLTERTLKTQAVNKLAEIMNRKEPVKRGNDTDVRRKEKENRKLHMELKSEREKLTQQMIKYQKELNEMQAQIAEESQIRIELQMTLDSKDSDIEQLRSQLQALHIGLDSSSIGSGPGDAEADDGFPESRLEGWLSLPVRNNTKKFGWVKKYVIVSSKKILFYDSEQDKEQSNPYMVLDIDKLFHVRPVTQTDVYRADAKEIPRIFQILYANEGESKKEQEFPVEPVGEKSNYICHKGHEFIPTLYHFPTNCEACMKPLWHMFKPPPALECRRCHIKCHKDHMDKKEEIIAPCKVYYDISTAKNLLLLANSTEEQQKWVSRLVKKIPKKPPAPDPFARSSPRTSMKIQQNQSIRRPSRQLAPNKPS

Chain of Mitogen-activated protein kinase 1 (Homo sapiens) (P28482 whole entry): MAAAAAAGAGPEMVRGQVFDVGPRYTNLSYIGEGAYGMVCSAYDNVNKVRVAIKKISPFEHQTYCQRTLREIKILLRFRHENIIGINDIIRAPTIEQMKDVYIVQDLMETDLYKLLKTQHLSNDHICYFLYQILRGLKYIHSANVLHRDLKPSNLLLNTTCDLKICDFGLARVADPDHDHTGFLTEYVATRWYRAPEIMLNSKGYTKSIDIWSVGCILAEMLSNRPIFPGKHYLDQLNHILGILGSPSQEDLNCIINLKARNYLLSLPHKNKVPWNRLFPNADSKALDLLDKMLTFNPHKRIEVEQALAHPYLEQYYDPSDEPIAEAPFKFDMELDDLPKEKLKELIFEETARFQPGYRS
Chain of Mitogen-activated protein kinase 9 (Homo sapiens) (P45984 whole entry, looked up): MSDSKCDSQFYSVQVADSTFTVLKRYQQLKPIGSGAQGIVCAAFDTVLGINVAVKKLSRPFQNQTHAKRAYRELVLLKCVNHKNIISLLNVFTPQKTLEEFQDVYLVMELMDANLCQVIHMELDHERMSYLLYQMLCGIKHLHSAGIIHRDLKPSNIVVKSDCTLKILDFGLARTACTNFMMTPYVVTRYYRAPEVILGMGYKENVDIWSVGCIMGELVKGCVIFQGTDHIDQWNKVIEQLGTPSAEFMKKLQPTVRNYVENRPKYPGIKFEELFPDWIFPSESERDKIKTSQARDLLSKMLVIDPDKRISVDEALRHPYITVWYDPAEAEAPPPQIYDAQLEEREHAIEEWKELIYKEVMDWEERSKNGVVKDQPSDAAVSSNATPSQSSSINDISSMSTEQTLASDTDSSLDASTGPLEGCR
Chain of Mitogen-activated protein kinase 10 (Rattus norvegicus) (P49187 whole entry): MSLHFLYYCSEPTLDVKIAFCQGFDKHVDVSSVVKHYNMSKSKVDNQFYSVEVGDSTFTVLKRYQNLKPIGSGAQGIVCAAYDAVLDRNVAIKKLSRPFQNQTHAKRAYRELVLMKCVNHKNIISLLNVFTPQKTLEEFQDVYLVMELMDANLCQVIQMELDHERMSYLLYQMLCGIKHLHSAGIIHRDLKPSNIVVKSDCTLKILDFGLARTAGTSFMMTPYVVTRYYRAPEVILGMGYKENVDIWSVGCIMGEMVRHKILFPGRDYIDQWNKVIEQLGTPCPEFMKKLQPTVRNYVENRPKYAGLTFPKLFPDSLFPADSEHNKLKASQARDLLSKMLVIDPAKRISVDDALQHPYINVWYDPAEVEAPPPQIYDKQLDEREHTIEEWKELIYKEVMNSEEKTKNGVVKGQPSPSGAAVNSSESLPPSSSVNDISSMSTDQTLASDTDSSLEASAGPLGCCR
Chain of Dual specificity mitogen-activated protein kinase kinase 1 (Homo sapiens) (Q02750 whole entry): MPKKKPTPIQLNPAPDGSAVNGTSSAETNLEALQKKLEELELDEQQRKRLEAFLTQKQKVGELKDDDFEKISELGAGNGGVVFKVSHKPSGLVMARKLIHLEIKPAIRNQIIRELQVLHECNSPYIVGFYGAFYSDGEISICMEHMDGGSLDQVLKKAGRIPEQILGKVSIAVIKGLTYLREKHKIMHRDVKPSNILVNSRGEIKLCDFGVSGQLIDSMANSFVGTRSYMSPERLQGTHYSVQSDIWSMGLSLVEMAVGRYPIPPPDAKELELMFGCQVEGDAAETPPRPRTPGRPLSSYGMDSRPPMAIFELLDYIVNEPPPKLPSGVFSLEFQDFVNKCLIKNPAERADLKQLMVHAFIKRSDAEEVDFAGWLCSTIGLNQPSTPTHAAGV
Chain of Glycogen synthase kinase-3 beta (Homo sapiens) (P49841 whole entry, looked up): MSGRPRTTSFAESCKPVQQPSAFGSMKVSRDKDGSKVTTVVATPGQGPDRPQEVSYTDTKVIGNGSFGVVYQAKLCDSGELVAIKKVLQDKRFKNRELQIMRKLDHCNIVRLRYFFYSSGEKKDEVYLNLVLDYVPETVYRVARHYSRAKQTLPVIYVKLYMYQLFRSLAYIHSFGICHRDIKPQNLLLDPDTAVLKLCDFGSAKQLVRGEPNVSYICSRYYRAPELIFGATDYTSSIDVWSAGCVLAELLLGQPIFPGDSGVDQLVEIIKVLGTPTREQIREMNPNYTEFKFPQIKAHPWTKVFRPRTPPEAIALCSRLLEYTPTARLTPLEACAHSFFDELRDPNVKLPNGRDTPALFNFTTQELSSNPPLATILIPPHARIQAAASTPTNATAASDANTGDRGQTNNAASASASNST
Chain of RAF proto-oncogene serine/threonine-protein kinase (Homo sapiens) (P04049 whole entry): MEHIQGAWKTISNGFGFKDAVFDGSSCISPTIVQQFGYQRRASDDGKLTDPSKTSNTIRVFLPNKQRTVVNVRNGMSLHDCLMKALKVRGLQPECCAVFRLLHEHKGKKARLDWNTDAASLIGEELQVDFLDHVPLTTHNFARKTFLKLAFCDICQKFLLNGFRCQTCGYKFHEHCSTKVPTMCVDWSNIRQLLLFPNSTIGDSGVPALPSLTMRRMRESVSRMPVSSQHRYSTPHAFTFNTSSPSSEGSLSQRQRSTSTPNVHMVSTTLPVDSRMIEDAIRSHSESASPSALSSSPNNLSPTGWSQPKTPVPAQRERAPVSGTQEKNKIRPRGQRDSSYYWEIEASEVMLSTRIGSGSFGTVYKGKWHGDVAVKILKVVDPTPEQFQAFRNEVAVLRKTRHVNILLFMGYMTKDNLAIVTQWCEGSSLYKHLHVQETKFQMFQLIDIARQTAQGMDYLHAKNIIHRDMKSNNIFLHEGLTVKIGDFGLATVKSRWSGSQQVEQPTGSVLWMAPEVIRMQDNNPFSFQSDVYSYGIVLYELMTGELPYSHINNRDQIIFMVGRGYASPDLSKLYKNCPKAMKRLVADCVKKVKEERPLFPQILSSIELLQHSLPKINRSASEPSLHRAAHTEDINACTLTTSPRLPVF
Chain of RAC-alpha serine/threonine-protein kinase (Homo sapiens) (P31749 whole entry): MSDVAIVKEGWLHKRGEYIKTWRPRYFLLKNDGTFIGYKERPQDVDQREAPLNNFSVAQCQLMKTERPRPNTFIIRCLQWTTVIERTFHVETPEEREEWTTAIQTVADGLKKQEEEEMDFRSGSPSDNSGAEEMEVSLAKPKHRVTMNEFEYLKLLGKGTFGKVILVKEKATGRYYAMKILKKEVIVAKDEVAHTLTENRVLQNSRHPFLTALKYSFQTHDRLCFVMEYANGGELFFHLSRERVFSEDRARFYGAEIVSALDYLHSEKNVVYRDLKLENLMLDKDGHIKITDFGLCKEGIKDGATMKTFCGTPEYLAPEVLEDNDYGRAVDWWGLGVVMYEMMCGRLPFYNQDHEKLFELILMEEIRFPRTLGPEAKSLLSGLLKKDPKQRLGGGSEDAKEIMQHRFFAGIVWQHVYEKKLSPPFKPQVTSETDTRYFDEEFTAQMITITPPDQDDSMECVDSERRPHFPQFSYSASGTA
Chain of Mitogen-activated protein kinase 14 (Homo sapiens) (Q16539 whole entry): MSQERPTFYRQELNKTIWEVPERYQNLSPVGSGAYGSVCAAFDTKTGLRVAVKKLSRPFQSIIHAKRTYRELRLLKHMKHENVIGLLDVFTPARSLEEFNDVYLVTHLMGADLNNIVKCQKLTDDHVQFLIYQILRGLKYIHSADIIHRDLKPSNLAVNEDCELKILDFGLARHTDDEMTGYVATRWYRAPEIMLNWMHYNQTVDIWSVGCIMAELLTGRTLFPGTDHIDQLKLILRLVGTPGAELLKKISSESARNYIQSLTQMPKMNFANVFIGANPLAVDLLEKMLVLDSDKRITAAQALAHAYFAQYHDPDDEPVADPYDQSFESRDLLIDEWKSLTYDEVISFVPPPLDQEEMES

Structure (SMILES) | inhibition [1] [%] | inhibition [2] [%] | inhibition [3] [%] | inhibition [4] [%] | inhibition [5] [%] | inhibition [6] [%] | inhibition [7] [%] | inhibition [8] [%] | inhibition [9] [%] | inhibition [10] [%] | inhibition [11] [%] | inhibition [12] [%] | inhibition [13] [%] | inhibition [14] [%]
c1ccc(Cc2[nH]cnc3ncnc2-3)cc1 | 30 | 0 | 8 | 3 | 7 | 7 | 2 | 5 | 0 | 0 | 3 | 0 | 9 | 1
c1ccc(Cn2cnc3c(Sc4ccccc4)ncnc32)cc1 | 0 | 1 | 64 | 6 | 0 | 0 | 3 | 1 | 0 | 0 | 0 | 0 | 0 | 1
Nc1[nH]cnc2ncnc1-2 | 10 | 0 | 7 | 9 | 6 | 14 | 0 | 0 | 0 | 0 | 17 | 19 | 14 | 28
Fc1ccc(Cc2[nH]cnc3ncnc2-3)cc1 | 0 | 3 | 1 | 0 | 0 | 0 | 8 | 2 | 0 | 0 | 0 | 0 | 0 | 2
CSc1ccc(-c2nc3c(Sc4ccccc4)ncnc3n2C)cc1 | 0 | 5 | 11 | 4 | 0 | 0 | 0 | 3 | 0 | 1 | 0 | 0 | 5 | 0
Fc1ccc(Oc2[nH]cnc3ncnc2-3)cc1 | 0 | 0 | 18 | 0 | 3 | 0 | 0 | 0 | 0 | 0 | 0 | 0 | 1 | 9

Other lines, results leading:

inhibition [1] [%] | inhibition [2] [%] | inhibition [3] [%] | inhibition [4] [%] | inhibition [5] [%] | inhibition [6] [%] | inhibition [7] [%] | inhibition [8] [%] | inhibition [9] [%] | inhibition [10] [%] | inhibition [11] [%] | inhibition [12] [%] | inhibition [13] [%] | inhibition [14] [%] | Structure (SMILES)
12 | 6 | 29 | 0 | 4 |  | 3 | 0 | 0 | 0 | 5 | 16 | 47 | 18 | Fc1ccc(CSc2[nH]cnc3ncnc2-3)cc1
4 | 0 | 0 | 0 | 2 | 0 | 0 | 0 | 1 | 0 | 0 | 9 | 0 | 2 | Fc1ccc(-[n+]2c[nH]c3ncncc32)cc1
7 | 0 | 17 | 3 | 13 | 0 | 8 | 3 | 3 | 6 | 12 | 6 | 10 | 6 | Cn1cnc2c(Sc3ccccc3)ncnc21
